In the library only some 2.3% were active in any assay of this set; here they are far more common.
RBBP9 inhibitor: human RBBP9 inhibitors, primary screen, biochemical, fluorescence polarization, FP-Rh probe, HTS | recombinant RBBP9 | inhibition, % at 7.94 µM | 220,000 compounds, 0.2% hits | AID 1515, 2009;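 active means inhibition above the campaign mean of all tested compounds plus 3 SD, cut at about 14% in these data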
Target sequence (O75884 whole entry, looked up): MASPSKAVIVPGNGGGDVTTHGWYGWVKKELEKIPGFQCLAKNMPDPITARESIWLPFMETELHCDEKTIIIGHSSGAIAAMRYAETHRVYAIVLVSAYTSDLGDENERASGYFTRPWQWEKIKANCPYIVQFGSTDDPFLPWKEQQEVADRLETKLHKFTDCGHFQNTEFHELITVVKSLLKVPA
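Material: RBBP9 protein. Amount: RBBP9 at 2.5 µM in dispensed solution, before mixing. Schedule: 30 min then 45 min, 25 °C. Medium: Tris buffer pH 8.0, NaCl, Pluronic. Measured by: fluorescence polarization. Measure: percent inhibition from mP, scaled between DMSO and no-protein wells. Replication: one well per compound.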
PRMT1 inh: PRMT1 methyltransferase inhibitors, primary screen, biochemical, fluorescence polarization; recombinant PRMT1, activity-based probe fluorescence polarization; inhibition, % at 2.79 µM; 370,000 compounds, 1.3% hits; AID 652257, 2013;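 active means inhibition above about 21% made by adding two undisclosed values, limit read from the data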
PAD4 FP inh: human PAD4 inhibitors, primary screen, biochemical, fluorescence polarization, 1536-well format | Protein-arginine deiminase type-4 (Homo sapiens), Q9UM07 | recombinant PAD4, RCA probe fluorescence polarization | inhibition, % at 6.36 µM | 330,000 compounds, 0.41% hits;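 active means percent inhibition above a cutoff equal to the mean of all tested compounds plus 3 SD, cut at about 15% in these data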
PME-1 primary: PME-1 inhibitors via competitive probe labeling, primary screen, biochemical, fluorescence polarization, FP-Rh probe, HTS | Protein phosphatase methylesterase 1 (Homo sapiens), Q9Y570 | 320,000 compounds, 0.53% hits | inhibition, % at 5.9 µM | recombinant PME-1;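 active means inhibition above the campaign mean of all compounds plus 3 SD, cut at about 26% in these data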;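 further: competitive labeling of PME-1 active site by serine hydrolase directed probe; inhibitors block probe labeling so polarization falls and inhibition rises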
Target sequence (Q9Y570 whole entry, looked up): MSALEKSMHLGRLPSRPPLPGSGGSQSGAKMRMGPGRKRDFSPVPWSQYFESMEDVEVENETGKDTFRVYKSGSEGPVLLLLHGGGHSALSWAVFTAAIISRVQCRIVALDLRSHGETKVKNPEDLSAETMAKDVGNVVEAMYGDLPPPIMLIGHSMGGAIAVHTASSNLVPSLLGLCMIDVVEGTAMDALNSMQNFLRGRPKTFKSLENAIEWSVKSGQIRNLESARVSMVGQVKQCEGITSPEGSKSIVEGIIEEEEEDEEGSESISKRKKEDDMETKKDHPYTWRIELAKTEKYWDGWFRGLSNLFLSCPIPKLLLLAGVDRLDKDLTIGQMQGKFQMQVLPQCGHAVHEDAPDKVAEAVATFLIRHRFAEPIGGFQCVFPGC
Fam108B inh: mouse Fam108B serine hydrolase inhibitors, primary screen, counter-screen for RBBP9 inhibitor project, biochemical, fluorescence polarization; recombinant Fam108B, FP-Rh probe fluorescence polarization; inhibition, % at 9.51 µM; 300,000 compounds, 0.33% hits; AID 1947, 2009;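 active means inhibition above the screen mean inhibition plus 3 SD, computed separately per campaign, cut at about 18% in these data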;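 further: inhibitors lower polarization as less probe binds the enzyme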
GSTO1 inh: inhibitors of recombinant GSTO1, primary screen, counter-screen for RBBP9 inhibitor project, biochemical, fluorescence polarization; inhibition, % at 5.96 µM; activity-based probe fluorescence polarization; 300,000 compounds, 1.1% hits;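 active means inhibition above the campaign mean inhibition plus 3 SD, cut at about 35% in these data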
RBBP9 inh conf: human RBBP9 inhibitors, retest, confirmation, biochemical, fluorescence polarization, FP-Rh probe, triplicate; shares compounds with RBBP9 inhibitor; inhibition, % at 7.94 µM; 410 compounds, 36% hits; AID 1537, 2009; recombinant RBBP9;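 active means inhibition above the hit cutoff derived for the primary screen, cut at about 15% in these data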
A number is an active result; n = inactive; x = not tested or not shown; ! = not active in a repeat.

SMILES	RBBP9 inhibitor	PRMT1 inh	PAD4 FP inh	PME-1 primary	Fam108B inh	GSTO1 inh	RBBP9 inh conf
CCOC(=O)c1sc(NC(=O)CSc2n[nH]c(-c3ccncc3)n2)c(C#N)c1C	n	n	n	n	n	n	x
NNC(=O)Cn1cnc2ccccc21	n	n	n	n	n	n	x
CCOC(=O)N1CCN(C(=O)c2ccc3nc4ccc(Cl)cc4c(=O)n3c2)CC1	n	n	n	n	n	n	x
CCn1c(C(=O)NCc2cccnc2)cc2sc(Cl)cc21	14.5	n	n	n	n	n	n
Cc1cc(C)nc(Sc2c(C)nn(-c3ccccc3)c2C)n1	15.2	n	n	n	n	n	n
O=C(Nc1ccc(-c2csc(Nc3cccc(C(F)(F)F)c3)n2)cc1)c1ccccc1	x	n	n	n	n	n	x
O=C(O)[C@@H]1CCCN1C(=O)c1ccco1	n	n	n	n	n	n	x
O=C(Cc1cc(=O)[nH][nH]1)N/N=C/C=C/c1ccccc1	n	n	n	n	n	36!	x
O=C(Nc1ccc(N2CCOCC2)cc1)c1cc(F)c(F)cc1Cl	n	n	n	n	n	n	x
O=c1c2ccccc2nc(/C=C/c2cccnc2)n1Cc1ccccc1	15.0	n	x	x	x	x	54.8
Clc1ccc(-c2nn3c(-c4ccccc4)nnc3s2)cc1	17.4	n	n	n	n	n	n
CCOc1ccc(C(=O)NC(C)CCc2ccccc2)cc1 (centres undefined)	x	n	n	38.6	n	n	x
COCCNC(=O)C1Nc2ccc(C(F)(F)F)cc2C2C=CCC12 (centres undefined)	x	n	n	n	n	n	x
Cc1nc2scc(-c3ccccc3)c2c(=O)n1N	n	n	n	n	n	n	x
N#C/C(=C/c1cccn1-c1cccc(C(=O)O)c1)c1ccc(Cl)cc1	n	n	n	n	n	n	x
Cc1ccc2cc(CCNC(=O)c3cccs3)c(=O)[nH]c2c1	15.9	n	n	n	n	n	n
COCCOC(=O)C1=C(C)NC(=O)NC1c1cn(-c2ccccc2)nc1-c1cccs1 (centres undefined)	n	n	n	n	n	n	x
COc1ccc(NC(=O)C2CSC3c4ccccc4C(=O)N23)cc1 (centres undefined)	14.4	n	n	n	n	n	n
COc1ccc(C(c2nnnn2-c2ccc(OC)cc2)N2CCN(C/C=C/c3ccccc3)CC2)cc1 (centres undefined)	x	n	x	x	x	x	x
O=S(=O)(NCCc1ccccc1F)c1cccc(S(=O)(=O)N2CCOCC2)c1	n	n	n	n	n	43	x
COc1cc(C(=O)NCCCn2ccnc2)cc(OC)c1OC	14.4	n	n	n	n	n	n
O=C(COc1ccc(S(=O)(=O)N2CCCCC2)cc1)NCc1cccnc1	n	n	n	n	n	n	x
O=C(Nc1ccc(O)cc1)/C(=C/c1ccco1)NC(=O)c1ccccc1	n	n	n	n	n	n	x
O=C1CC(c2nc3ccccc3[nH]2)CN1c1ccccc1 (centres undefined)	n	n	n	n	n	n	x
Cc1cc(=O)[nH]c2c(N=Nc3ccc(O)cc3)c(N)nn12	22.6	n	x	x	x	x	33.9
SMILES	RBBP9 inhibitor	PRMT1 inh	PAD4 FP inh	PME-1 primary	Fam108B inh	GSTO1 inh	RBBP9 inh conf
Cc1[nH][nH]c(=O)c1C(c1ccc(-c2ccc(Cl)c(Cl)c2)o1)c1c(C)[nH][nH]c1=O	n	n	n	n	n	34.9	x
Cc1cc(-c2onc(C)c2C(N)=O)no1	14.4	n	n	n	n	n	n
O=C(O)/C(=C\c1ccco1)NC(=O)c1ccc(Br)o1	x	n	n	n	n	n	x
O=C(CCS(=O)(=O)c1ccc(Br)s1)NC1CCCC1	n	n	n	n	n	n	x
NC(=O)COC(=O)C12CC3CC(CC(O)(C3)C1)C2	50.9	n	n	n	n	n	n
O=C(CSc1nnc2ccccn12)N1CCOCC1	14.4	x	n	n	n	n	n
O=c1c2ccccc2[nH]c2ccc(F)cc12	n	n	n	n	n	n	x
CC(C)(C)c1ccc(NC(=O)COC(=O)c2ccc3ncsc3c2)cc1	x	n	n	n	x	x	x
Cc1ccc(-c2nc3sc(C(N)=O)c(N)c3c3c2CCCC3)cc1	n	n	n	n	n	n	x
Oc1ccc(/C=C/c2ccc3cccc(O)c3n2)cc1Br	x	n	n	31	n	n	x
Cc1cccc(N2CCN(C(=O)Cn3sc4nc(C)cc(C)c4c3=O)CC2C)c1 (centres undefined)	18.7	x	n	n	n	n	33.6
CC(C)CC(=O)N1CCC(C(=O)NCC2COc3ccccc3O2)CC1 (centres undefined)	x	n	x	x	x	x	x
COc1cc(/C=N/Nc2ccc(C(F)(F)F)cn2)cc(OC)c1O	17.1	n	x	x	x	x	15.3
COc1cccc(/C=C2\SC(=S)N(CCCC(=O)N3CCCC3)C2=O)c1	x	n	n	n	n	n	x
COc1cccc(NC(=O)Cn2c(=O)n(-c3ccccc3)c(=O)c3oc4ccccc4c32)c1	16.0	n	n	n	n	n	n
COc1ccc(OC(C)C(=O)N2CCCc3ccccc32)cc1 (centres undefined)	16.9	n	n	n	n	n	n
COc1ccc(C2=CC(=O)C=CC2=O)cc1	51.2	x	x	x	x	x	85.4
COc1ccc(-c2cnnc(N/N=C/c3ccc(O)c(O)c3)n2)cc1	n	n	n	29	n	n	x
Cc1[nH]c(N=Nc2ccccc2)nc1N=Nc1ccccc1	n	n	n	76	n	n	x
COc1ccc2ccccc2c1/C=N/NC(=O)c1sc(N)c(C#N)c1C	n	n	n	n	n	n	x
CC(C)NC(=O)CCS(=O)(=O)c1ccc(Br)s1	18.2	n	n	n	n	n	n
Cc1ccc(-c2nc3ccc([N+](=O)[O-])cc3[nH]2)cc1	n	n	n	n	n	n	x
Cc1ccc(-c2nn(-c3ccccc3)cc2CO)cc1	x	n	n	n	n	n	x
Clc1cccc2sc(-c3nnc(-c4ccccc4)o3)c(Cl)c12	19.7	n	n	n	n	n	n
Cc1cccnc1Nc1nc(-c2ccc(O)c(O)c2)cs1	25.4	n	n	36.3	n	n	55.2
Cc1ccc(C(C)C)c(OCc2ccc(C(=O)N/N=C/c3ccc(C(=O)O)cc3)cc2)c1	n	n	n	n	n	n	x
Cc1ccccc1Nc1nnc(C)c(=O)n1N	n	n	n	n	n	n	x
COc1ccc(/C=C2\SC(c3ccc(C)cc3)=NC2=O)cc1OC	n	n	n	n	n	n	x

Assay outcomes deposited in PubChem by The Scripps Research Institute Molecular Screening Center.
